Published values pooled from the literature.
Compare with care: the assays were run in different laboratories.
Target: Serine/threonine-protein kinase BRSK1 (BRSK1, Homo sapiens, UniProt Q8TDC3)
One construct used (Q8TDC3 1-778): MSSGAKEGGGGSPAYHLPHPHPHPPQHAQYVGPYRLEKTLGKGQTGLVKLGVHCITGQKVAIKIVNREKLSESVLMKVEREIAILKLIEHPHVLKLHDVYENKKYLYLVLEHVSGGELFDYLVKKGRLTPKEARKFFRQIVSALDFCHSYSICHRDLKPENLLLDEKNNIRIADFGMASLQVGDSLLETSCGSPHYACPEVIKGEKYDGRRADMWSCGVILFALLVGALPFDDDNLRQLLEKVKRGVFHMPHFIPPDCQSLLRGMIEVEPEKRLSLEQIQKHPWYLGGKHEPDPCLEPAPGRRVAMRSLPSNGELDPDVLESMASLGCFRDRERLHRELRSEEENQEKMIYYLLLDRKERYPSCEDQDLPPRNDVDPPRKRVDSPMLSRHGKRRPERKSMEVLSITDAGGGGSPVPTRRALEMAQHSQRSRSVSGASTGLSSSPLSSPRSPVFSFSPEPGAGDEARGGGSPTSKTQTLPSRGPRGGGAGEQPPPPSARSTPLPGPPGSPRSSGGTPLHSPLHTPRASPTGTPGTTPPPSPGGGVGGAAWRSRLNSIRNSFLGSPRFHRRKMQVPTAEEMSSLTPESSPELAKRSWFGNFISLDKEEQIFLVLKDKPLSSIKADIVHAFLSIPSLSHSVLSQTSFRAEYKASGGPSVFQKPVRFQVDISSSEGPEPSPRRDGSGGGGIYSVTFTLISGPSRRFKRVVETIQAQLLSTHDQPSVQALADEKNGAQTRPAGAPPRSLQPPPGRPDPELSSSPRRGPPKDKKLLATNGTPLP

Cc1nn(C)cc1-c1nc2c(N3CCN(Cc4ccc(Cl)cc4)CC3)c(Cl)cnc2[nH]1
remaining binding (binding, competition with immobilised ligand; 1 µM): 100%

Cn1cncc1[C@@](O)(COc1ccc(C#N)cc1-c1ccc(OC(F)(F)F)cc1)c1ccc(C#N)cc1
remaining binding (cell-free assay, competition with immobilised ligand; 1 µM): 86%

O=c1[nH]c2ccccc2n1C1CCN(Cc2ccc(-c3[nH]c4cc5ncnc5cc4nc3-c3ccccc3)cc2)CC1
remaining signal (cell-free assay; 0.5 µM): 98.3%

Cn1cc(-c2cc(F)cc(N3CCn4c(cc5c4CCCC5)C3=O)c2CO)cc(Nc2ccc(N3CCN(C4COC4)CC3)cn2)c1=O
inhibition (enzyme activity, inhibitor; 0.1 µM): 12%

COc1ncccc1-c1cnn2ccc(N3CCN(C(=O)OC(C)C)CC3)nc12
remaining binding (binding, competition with immobilised ligand; 1 µM): 93%

Nc1ncc(-c2nc(N3CCOCC3)nc(N3CCOCC3)n2)c(C(F)F)n1
remaining binding (binding, competition with immobilised ligand; 10 µM): 91%

N#CC1(c2ccccn2)CCN(Cc2cc(C(=O)O)c(=O)n3ccccc23)CC1
remaining binding (cell-free assay, competition with immobilised ligand; 1 µM): 100%

Cn1cc(-c2cccc(N3CCc4c(sc5c4CC(C)(C)C5)C3=O)c2CO)cc(Nc2ccncn2)c1=O
inhibition (enzyme activity, inhibitor; 1 µM): 3%

CC(C)(C)c1cc(C=C(C#N)C#N)cc(Br)c1O
remaining activity (enzyme activity, inhibitor; 0.5 µM): 94%
